From ChEMBL document CHEMBL1135620, “Cyclosporins: structure-activity relationships for the inhibition of the human FPR1 formylpeptide receptor” (J Med Chem, 2002) come the findings set out here.

This assay deals with T1, fMet-Leu-Phe receptor (Homo sapiens) (UniProt P21462).
T1 sequence (whole entry): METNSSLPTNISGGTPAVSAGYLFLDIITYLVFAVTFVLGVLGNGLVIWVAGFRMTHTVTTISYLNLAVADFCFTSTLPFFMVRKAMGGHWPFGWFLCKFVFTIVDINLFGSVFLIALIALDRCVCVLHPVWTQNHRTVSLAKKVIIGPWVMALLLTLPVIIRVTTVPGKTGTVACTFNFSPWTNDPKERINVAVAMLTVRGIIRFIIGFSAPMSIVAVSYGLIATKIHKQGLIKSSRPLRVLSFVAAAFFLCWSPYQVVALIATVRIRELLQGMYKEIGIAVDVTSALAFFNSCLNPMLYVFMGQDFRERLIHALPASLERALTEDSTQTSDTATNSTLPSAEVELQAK
Briefly: Inhibitory activity against Human formylpeptide receptor (FPR) of human leukemia HL-60 cells. In kind it is cell-based. The procedure, abridged: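 HL-60 cells differentiated 48 h with 0.2 mM dibutyryl cAMP, washed, then treated with 5 μM cytochalasin B (5–10 min, 37 °C). Stimulated 10 min with 30 nM f-MLF. N-acetyl-β-D-glucosaminidase release read at 410 nm on p-nitrophenyl substrate after spontaneous-release subtraction. Duplicate wells; IC20/IC50 as mean ± SD of independent experiments.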
In the case of `C/C=C/C[C@@H](C)[C@@H](O)[C@H]1C(=O)N[C@@H](CC)C(=O)N(C)CC(=O)N(C)[C@H](CC(C)C)C(=O)N[C@H](C(C)C)C(=O)N(C)[C@H](CC(C)C)C(=O)N[C@@H](C)C(=O)N[C@H](C)C(=O)N(C)[C@@H](CC(C)C)C(=O)N[C@@H](CC(C)C)C(=O)N(C)[C@@H](C(C)C)C(=O)N1C`, the IC20 (usually the concentration at which the effect reaches the 20% level) was 650 nM.

Turning to `CC/C=C/C[C@@H](C)[C@@H](O)[C@H]1C(=O)N[C@@H](CC)C(=O)N(C)CC(=O)N(C)[C@H](CC(C)C)C(=O)N[C@H](C(C)C)C(=O)N(C)[C@H](CC(C)C)C(=O)N[C@@H](C)C(=O)N[C@H](CCCCN)C(=O)N(C)[C@@H](CC(C)C)C(=O)N(C)[C@@H](CC(C)C)C(=O)N(C)[C@@H](C(C)C)C(=O)N1C`, the IC20 is 500 nM.

`C/C=C/C[C@@H](C)[C@@H](O)[C@H]1C(=O)N[C@@H](C)C(=O)N(C)CC(=O)N(C)[C@H](CC(C)C)C(=O)N[C@H](C(C)C)C(=O)N(C)[C@H](CC(C)C)C(=O)N[C@@H](C)C(=O)N[C@H](C)C(=O)N(C)[C@@H](CC(C)C)C(=O)N[C@@H](CC(C)C)C(=O)N(C)[C@@H](C(C)C)C(=O)N1C` came in with an IC20 of 200 nM.

On to `CCCCCC[C@H]1C(=O)N[C@@H](CC)C(=O)N(C)CC(=O)N(C)[C@H](CC(C)C)C(=O)N[C@H](C(C)C)C(=O)N(C)[C@H](CC(C)C)C(=O)N[C@@H](C)C(=O)N[C@H](C)C(=O)N(C)[C@@H](CC(C)C)C(=O)N(C)[C@@H](CC(C)C)C(=O)N(C)[C@@H](C(C)C)C(=O)N1C`, for which the IC20 is 1700 nM.

Compound `C/C=C/C[C@@H](C)[C@@H](O)[C@H]1C(=O)N[C@@H](CCC)C(=O)N(C)CC(=O)N(C)[C@H](CC(C)C)C(=O)N[C@@H](CCC)C(=O)N(C)[C@H](CC(C)C)C(=O)NC(C)C(=O)N[C@H](C)C(=O)N(C)[C@@H](CC(C)C)C(=O)N(C)[C@@H](CC(C)C)C(=O)N(C)[C@@H](C(C)C)C(=O)N1C` (stereo partly specified) showed an IC20 of 200 nM.

`CC[C@@H]1NC(=O)[C@H](CC2CCCCC2)N(C)C(=O)[C@H](C(C)C)N(C)C(=O)[C@H](CC(C)C)N(C)C(=O)[C@H](CC(C)C)N(C)C(=O)[C@@H](C)NC(=O)[C@H](C)NC(=O)[C@@H](CC(C)C)N(C)C(=O)[C@@H](C(C)C)NC(=O)[C@@H](CC(C)C)N(C)C(=O)CN(C)C1=O` had an IC20 of 1690 nM.

The compound `C/C=C/C[C@@H](C)[C@@H](O)[C@H]1C(=O)N[C@@H](CC)C(=O)N(C)CC(=O)N[C@@H]([C@@H](C)CC)C(=O)N[C@H](C(C)C)C(=O)N(C)[C@H](CC(C)C)C(=O)N[C@@H](C)C(=O)N[C@H](C)C(=O)N(C)[C@@H](CC(C)C)C(=O)N(C)[C@@H](CC(C)C)C(=O)N(C)[C@@H](C(C)C)C(=O)N1C` displayed an IC20 of 2800 nM.

With `C/C=C/C[C@@H](C)[C@@H](O)[C@H]1C(=O)N[C@@H]([C@@H](C)O)C(=O)N(C)CC(=O)N(C)[C@H](CC(C)C)C(=O)N[C@@H](CC(C)C)C(=O)N(C)[C@H](CC(C)C)C(=O)N[C@@H](C)C(=O)N[C@](O)(C(C)C)C(=O)N(C)[C@@H](CC(C)C)C(=O)N[C@@H](CC(C)C)C(=O)N(C)[C@@H](C(C)C)C(=O)N1C`, the IC20 was found to be 200 nM.

`CC(C)C[C@@H]1NC(=O)[C@@H](CC(C)C)N(C)C(=O)CN(C)C(=O)[C@H]([C@@H](C)O)NC(=O)[C@H]([C@H](O)[C@H](C)C/C=C/CO)N(C)C(=O)[C@H](C(C)C)N(C)C(=O)[C@H](CC(C)C)NC(=O)[C@H](CC(C)C)N(C)C(=O)[C@@](O)(C(C)C)NC(=O)[C@H](C)NC(=O)[C@@H](CC(C)C)N(C)C1=O` returned an IC20 of 470 nM.

As to `CC/C=C/C[C@@H](C)[C@@H](O)[C@H]1C(=O)N[C@@H](C(C)C)C(=O)N(C)CC(=O)N(C)[C@H](CC(C)C)C(=O)N[C@H](C(C)C)C(=O)N(C)[C@H](CC(C)C)C(=O)N[C@@H](C)C(=O)N[C@H](C)C(=O)N(C)[C@@H](CC(C)C)C(=O)N(C)[C@@H](CC(C)C)C(=O)N(C)[C@@H](C(C)C)C(=O)N1C`, the IC20 was determined as 3900 nM.

For the compound `CC/C=C/C[C@@H](C)[C@@H](O)[C@H]1C(=O)N[C@@H](CC)C(=O)N(C)CC(=O)N(C)[C@@H](CC(C)(C)O)C(=O)N[C@H](C(C)C)C(=O)N(C)[C@H](CC(C)C)C(=O)N[C@@H](C)C(=O)N[C@H](C)C(=O)N(C)[C@@H](CC(C)C)C(=O)N(C)[C@@H](CC(C)C)C(=O)N(C)[C@@H](C(C)C)C(=O)N1C`, the 20% effect level (IC20) was put at 1700 nM.
